Results on four molecules are retold here after ChEMBL document CHEMBL1275473, “Activities of ceftobiprole, linezolid, vancomycin, and daptomycin against community-associated and hospital-associated methicillin-resistant Staphylococcus aureus” (2008).

SMILES strings stand for the structures. ≈ marks a conversion by molar mass, not a printed value.

Common to all, as to format: functional
Experiment [1] relates to Staphylococcus aureus. Put plainly: Antimicrobial activity against community-acquired methicillin-resistant Staphylococcus aureus by broth microdilution method in presence of 50% human serum. In outline: (§1)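 Broth microdilution per CLSI, in duplicate, with 50% human serum added. Mueller-Hinton broth with 50 mg/liter calcium and 12.5 mg/liter magnesium. Run on 20 randomly chosen isolates, 10 CA-MRSA and 10 HA-MRSA.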
In general terms: Dilution methods test growth across graded concentrations, often in twofold steps.

Experiment [2] deals with Staphylococcus aureus. The experiment in a line: Bactericidal activity against community-acquired methicillin-resistant Staphylococcus aureus selected at 4 times MIC after 24 hrs by time kill analysis in presence of 50% human serum. Put shortly: (§2)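 Time-kill in triplicate on four randomly selected isolates per group. Start inoculum ~10^6 CFU/ml, drug at 4× MIC; serum arm has 50% human serum. Sampled over 0–24 h, diluted in cold 0.9% NaCl, spiral-plated; detection limit 2 log10 CFU/ml. Bactericidal means ≥3-log10 reduction. T99.9 by linear regression or visual inspection.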

The test system of experiment [3] is Staphylococcus aureus. The experiment in a line: Bactericidal activity against hospital-acquired methicillin-resistant Staphylococcus aureus selected at 4 times MIC after 24 hrs by time kill analysis. In outline: as §2
Experiment [4] relates to Staphylococcus aureus. The experiment in a line: Bactericidal activity against community-acquired methicillin-resistant Staphylococcus aureus selected at 4 times MIC after 24 hrs by time kill analysis. In outline: as §2
Experiment [5] concerns Staphylococcus aureus. Put plainly: Bactericidal activity against hospital-acquired methicillin-resistant Staphylococcus aureus selected at 4 times MIC after 24 hrs by time kill analysis in presence of 50% human serum. In outline: as §2
The test system of experiment [6] is Staphylococcus aureus. Put plainly: Bactericidal activity against community-acquired methicillin-resistant Staphylococcus aureus by broth microdilution method. The following applies: for MBC: Staphylococcus aureus. Put shortly:
(§3)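 MBC read after CLSI broth microdilution in duplicate. Mueller-Hinton broth with 25 mg/liter calcium and 12.5 mg/liter magnesium; for daptomycin, 50 mg/liter calcium. 5-μl aliquots from clear wells were plated onto tryptic soy agar.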

Experiment [7] has as its system Staphylococcus aureus. Put plainly: Antimicrobial activity against hospital-acquired methicillin-resistant Staphylococcus aureus by broth microdilution method. In outline:
(§4)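 Broth microdilution in duplicate per CLSI guidelines on clinical CA-/HA-MRSA isolates (100 each, Detroit Medical Center). Mueller-Hinton broth with 25 mg/liter calcium and 12.5 mg/liter magnesium; for daptomycin, 50 mg/liter calcium and 12.5 mg/liter magnesium.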

For experiment [8], the system named is Staphylococcus aureus. The experiment in a line: Antimicrobial activity against hospital-acquired methicillin-resistant Staphylococcus aureus by broth microdilution method in presence of 50% human serum. In outline:
as §1

Experiment [9] concerns Staphylococcus aureus. Put plainly: Antimicrobial activity against community-acquired methicillin-resistant Staphylococcus aureus by broth microdilution method. In outline:
as §4

Experiment [10] has as its system Staphylococcus aureus. Put plainly: Bactericidal activity against hospital-acquired methicillin-resistant Staphylococcus aureus by broth microdilution method. The following applies: for MBC: Staphylococcus aureus. In outline: as §3
The test system of experiment [11] is Staphylococcus aureus. Put plainly: Bactericidal activity against hospital-acquired methicillin-resistant Staphylococcus aureus by broth microdilution method in presence of 50% human serum. In outline:
(§5)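 MBC with 50% human serum on 10 CA-MRSA and 10 HA-MRSA isolates. Mueller-Hinton broth with 50 mg/liter calcium and 12.5 mg/liter magnesium. Aliquots from clear wells were plated onto tryptic soy agar.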

Experiment [12] concerns Staphylococcus aureus. The experiment in a line: Bactericidal activity against community-acquired methicillin-resistant Staphylococcus aureus by broth microdilution method in presence of 50% human serum. Put shortly: as §5
In experiment [13] the test system is Staphylococcus aureus. The experiment in a line: Bactericidal activity against community-acquired methicillin-resistant Staphylococcus aureus selected at 0.5 times MIC after 24 hrs by time kill analysis. Put shortly:
(§6)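 Time-kill at 0.5× or 1× MIC, alone and combined with tobramycin. Start inoculum ~10^6 CFU/ml, triplicate, sampled over 0–24 h and spiral-plated; detection limit 2 log10 CFU/ml. Bactericidal means ≥3-log10 CFU/ml reduction. Synergy means ≥2-log10 more killing at 24 h than the best single drug.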

The test system of experiment [14] is Staphylococcus aureus. Put plainly: Bactericidal activity against community-acquired methicillin-resistant Staphylococcus aureus selected at MIC after 24 hrs by time kill analysis. Put shortly:
as §6

In experiment [15] the test system is Staphylococcus aureus. Put plainly: Bactericidal activity against hospital-acquired methicillin-resistant Staphylococcus aureus selected at 0.5 times MIC after 24 hrs by time kill analysis. In outline:
as §6

Experiment [16] relates to Staphylococcus aureus. Put plainly: Bactericidal activity against hospital-acquired methicillin-resistant Staphylococcus aureus selected at MIC after 24 hrs by time kill analysis. Put shortly:
as §6

Consider `CCCCCCCCCC(=O)N[C@@H](Cc1c[nH]c2ccccc12)C(=O)N[C@H](CC(N)=O)C(=O)N[C@@H](CC(=O)O)C(=O)N[C@@H]1C(=O)NCC(=O)N[C@@H](CCCN)C(=O)N[C@@H](CC(=O)O)C(=O)N[C@H](C)C(=O)N[C@@H](CC(=O)O)C(=O)NCC(=O)N[C@H](CO)C(=O)N[C@@H]([C@H](C)CC(=O)O)C(=O)N[C@@H](CC(=O)c2ccccc2N)C(=O)O[C@@H]1C`, for which the MIC50 (as a rule, the lowest concentration that inhibits either 50% of growth or 50% of the strains tested, depending on the study) in the experiment on Staphylococcus aureus [1] worked out at 1 µg/mL; with Staphylococcus aureus [7], 0.25 µg/mL (≈ 0.154 µM); in the experiment with Staphylococcus aureus [8], 0.5 µg/mL; against Staphylococcus aureus [9], 0.25 µg/mL (≈ 0.154 µM). The MIC90 – broadly, an inhibitory concentration at the 90% level, which refers to growth in some studies and to a panel of isolates in others – in the experiment on Staphylococcus aureus [1] was found to be 1 µg/mL; against Staphylococcus aureus [7], 0.5 µg/mL (≈ 0.309 µM); with Staphylococcus aureus [8], 1 µg/mL; in the experiment on Staphylococcus aureus [9], 0.5 µg/mL (≈ 0.309 µM). Besides, the T99.9% in the experiment with Staphylococcus aureus [2] came to 2.2 h; in the experiment with Staphylococcus aureus [3] it was 1.6 h; with Staphylococcus aureus [4], 1.6 h; in the experiment on Staphylococcus aureus [5] it was 2.1 h. Besides, the MBC50 stood at 0.25 µg/mL (≈ 0.154 µM) in the experiment on Staphylococcus aureus [6], 0.25 µg/mL (≈ 0.154 µM) against Staphylococcus aureus [10], 1 µg/mL in the experiment on Staphylococcus aureus [11] and 1 µg/mL in the experiment on Staphylococcus aureus [12]. In addition, the MBC90 against Staphylococcus aureus [6] came out at 0.5 µg/mL (≈ 0.309 µM); with Staphylococcus aureus [10] it was 1 µg/mL (≈ 0.617 µM); with Staphylococcus aureus [11], 1 µg/mL; in the experiment on Staphylococcus aureus [12], 1 µg/mL. The minimum bactericidal concentration (MBC) (usually the lowest tested concentration that kills the bacteria rather than only halting them) turned out to be 0.125 µg/mL (≈ 0.0771 µM) with Staphylococcus aureus [6], 0.125 µg/mL (≈ 0.0771 µM) against Staphylococcus aureus [10], 0.5 µg/mL in the experiment on Staphylococcus aureus [11] (Staphylococcus aureus) and 0.5 µg/mL with Staphylococcus aureus [12] (Staphylococcus aureus).
Turning to `Nc1nc(/C(=N/O)C(=O)N[C@@H]2C(=O)N3C(C(=O)O)=C(/C=C4\CCN([C@@H]5CCNC5)C4=O)CS[C@H]23)ns1` [CEFTOBIPROLE], the T99.9% was determined as 14.2 h in the experiment on Staphylococcus aureus [13]; 8.6 h with Staphylococcus aureus [14]; 11.8 h with Staphylococcus aureus [3]; 8 h with Staphylococcus aureus [4]; 14.2 h with Staphylococcus aureus [15]; 8.6 h in the experiment with Staphylococcus aureus [16]. In addition, the MBC50 in the experiment on Staphylococcus aureus [6] and against Staphylococcus aureus [10] was 2 µg/mL (≈ 3.74 µM) each time. Moreover, the MBC90 in the experiment on Staphylococcus aureus [6] and with Staphylococcus aureus [10] was 4 µg/mL (≈ 7.48 µM) in each case. Besides, the minimal bactericidal concentration (MBC) in the experiment on Staphylococcus aureus [6] and in the experiment on Staphylococcus aureus [10] was 0.5 µg/mL (≈ 0.935 µM) throughout. Besides, the MIC50 against Staphylococcus aureus [7] and with Staphylococcus aureus [9] was 1 µg/mL (≈ 1.87 µM) throughout. In addition, the MIC90 against Staphylococcus aureus [7] and against Staphylococcus aureus [9] was 2 µg/mL (≈ 3.74 µM) each time.
Consider `CC(=O)NC[C@H]1CN(c2ccc(N3CCOCC3)c(F)c2)C(=O)O1` [LINEZOLID], for which, in the experiment with Staphylococcus aureus [6], the MBC50 amounted to 8 µg/mL (≈ 23.7 µM), the MBC90 is 32 µg/mL (≈ 94.9 µM) and the minimal bactericidal concentration (MBC) turned out to be 2 µg/mL (≈ 5.93 µM). For the same molecule, in the experiment on Staphylococcus aureus [7], the MIC50 worked out at 2 µg/mL (≈ 5.93 µM) and the MIC90 was 4 µg/mL (≈ 11.9 µM). In the experiment with Staphylococcus aureus [9], this molecule registered an MIC50 of 2 µg/mL (≈ 5.93 µM) and an MIC90 of 4 µg/mL (≈ 11.9 µM). In the experiment with Staphylococcus aureus [10], this molecule returned an MBC50 of 16 µg/mL (≈ 47.4 µM), an MBC90 of 64 µg/mL (≈ 190 µM) and a minimum bactericidal concentration (MBC) of 1 µg/mL (≈ 2.96 µM).
In turn, `CN[C@H](CC(C)C)C(=O)N[C@H]1C(=O)N[C@@H](CC(N)=O)C(=O)N[C@H]2C(=O)N[C@H]3C(=O)N[C@H](C(=O)N[C@H](C(=O)O)c4cc(O)cc(O)c4-c4cc3ccc4O)[C@H](O)c3ccc(c(Cl)c3)Oc3cc2cc(c3O[C@@H]2O[C@H](CO)[C@@H](O)[C@H](O)[C@H]2O[C@H]2C[C@](C)(N)[C@H](O)[C@H](C)O2)Oc2ccc(cc2Cl)[C@H]1O` [VANCOMYCIN] gave a T99.9% in the experiment on Staphylococcus aureus [3] of 8.6 h. Besides, the T99.9% in the experiment on Staphylococcus aureus [4] came out at 8.6 h. Moreover, in the experiment on Staphylococcus aureus [6], the MBC50 was found to be 1 µg/mL (≈ 0.69 µM), the MBC90 is 2 µg/mL (≈ 1.38 µM) and the MBC turned out to be 0.5 µg/mL (≈ 0.345 µM). In the experiment with Staphylococcus aureus [7], the MIC50 amounted to 1 µg/mL (≈ 0.69 µM) and the MIC90 was 2 µg/mL (≈ 1.38 µM). Also, in the experiment on Staphylococcus aureus [9], the MIC50 stood at 1 µg/mL (≈ 0.69 µM) and the MIC90 was 1 µg/mL (≈ 0.69 µM). In the experiment with Staphylococcus aureus [10], the MBC50 worked out at 1 µg/mL (≈ 0.69 µM), the MBC90 came out at 2 µg/mL (≈ 1.38 µM) and the MBC is 0.5 µg/mL (≈ 0.345 µM).
